Laboratory results: article PMC5835461 (Journal of Diabetes Investigation, 2017)

Key:
[1] = system: Japanese patients with type 1 diabetes; assay: Safety assessments; format: in vivo, human; conditions: Japanese T1D patients; 0.2 U/kg single s.c. dose
Method in brief: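 Monitored through screening, two single 0.2 U/kg subcutaneous dosing visits and follow-up 7–21 days after second dose. Covered adverse events, injection site reactions, hypoglycemia, safety laboratory parameters, vital signs, physical examination and ECG. Hypoglycemia counted as confirmed if severe (third-party assistance) or plasma glucose <3.1 mmol/L. Summary statistics covered all patients receiving at least one dose.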

[2] = Pharmacokinetics: free serum IAsp concentration; format: in vivo, human (Japanese patients with type 1 diabetes); conditions: Japanese T1D patients; 0.2 U/kg single s.c. dose; least squares mean
Method in brief: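 Randomized, double-blind crossover with 3–12 days between dosing visits. After an overnight fast, patients received 0.2 U/kg subcutaneously into the lower abdominal wall. A euglycemic clamp held BG at 5.5 mmol/L, with sampling from 10 min pre-dose to 12 h post-dose. Free serum IAsp (PEG-precipitated) was measured by validated ELISA (LLOQ 10 pmol/L). Times were taken from raw individual profiles and analysed by linear mixed model.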

Substance: insulin aspart [IAsp]
- Confirmed hypoglycemic episodes or injection site reactions [1]: No confirmed hypoglycemic episodes or injection site reactions
- Serious adverse events [1]: no serious adverse events
- Tolerability [1]: well tolerated
- t Early 50% Cmax [2]: 29.3 min
- t max [2]: 1.14 h
